Where two headings read alike, the source gives them in different places.
Experiments:
[1] = test system: human platelets; experiment: Human platelet viability assay; assay type: cell-based; conditions: for IC50: Homo sapiens, Platelet, 48 h, read-out: IC50 48 h treatment Platelets
In short: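 Platelets were separated from purchased platelet-rich plasma in acid citrate buffer with 1 μM PGE1 and 0.2 units/mL apyrase (final). Cells were centrifuged and adjusted to 2 × 10⁸/mL in HEPES Tyrode's buffer with 10% FBS, 1 μM PGE1 and 0.2 units/mL apyrase. They were treated for 48 h, with or without a 10 μM pomalidomide block, and read by MTS. IC50 values were curve-fitted. The ratio divides platelet IC50 by 48 h MOLT-4 MTS IC50.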

[2] = molecular target: BCL-XL (Homo sapiens, UniProt Q07817); experiment: Western blot of BCL-XL protein levels in MOLT-4 cells; assay type: cell-based; conditions: for BCL-XL degradation in MOLT-4 cells at 100 nM: Western blot (Figure 3)
In short: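 MOLT-4 cells were treated for 16 h with test compound (100 nM for VHL-based, 50 nM for CRBN-based, or a concentration series for DC50). Other runs used 100 nM over a time course, or 16 h exposure followed by washout into drug-free medium. Some cells were pretreated 2 h with 10 μM pomalidomide or 1 μM MG-132. Immunoblot bands were normalized to β-actin and expressed as % remaining versus vehicle.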

[3] = test system: RS4;11 B-cell ALL cell line; experiment: RS4; assay type: cell-based; conditions: Homo sapiens, RS4-11, 48 h, read-out: IC50 48 h treatment RS4;11
In short: (§1)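 NCI-H146 small-cell lung cancer and RS4;11 B-ALL cells maintained in RPMI 1640 plus 10% FBS and 1% penicillin-streptomycin. Cells seeded at 5×10⁴ to 1×10⁵ per well and treated with test compound for 48 h. Viability measured by tetrazolium-based MTS assay, with IC50 calculated from the viability data.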

[4] = test system: H146 small cell lung cancer cell line; experiment: H146 cell viability assay; assay type: cell-based; conditions: Homo sapiens, NCI-H146, 48 h, read-out: IC50 48 h treatment H146
In short: as §1

[5] = test system: MOLT-4 T-ALL cells; experiment: MOLT-4 cell viability assay; assay type: cell-based, human
[6] = test system: PARP and caspase-3 cleavage; experiment: Western blot of cleaved-PARP and cleaved-caspase-3 in MOLT-4 cells; assay type: cell-based, human; conditions: MOLT-4, 16 h, indicated concentrations
In short: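 MOLT-4 cells were exposed to a range of test compound concentrations for 16 h. Cleaved PARP and cleaved caspase-3 were detected by immunoblot. Equal protein was run on 4–20% Tris-glycine gels and transferred to PVDF. Membranes were blocked in 5% milk/TBS-Tween, given primary antibody overnight at 4 °C, then HRP secondary and ECL. β-actin served as loading control.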

[7] = test system: BCL-XL / BCL-2 ternary complexes with DT2216 and VHL; conditions: live cells, nanoBRET assay; cited from earlier work
[8] = test system: CLL patients; conditions: cited from earlier work
[9] = Homo sapiens, MOLT-4, 48 h, read-out: IC50 48 h treatment MOLT-4
[10] = Homo sapiens, MOLT-4, 48 h, read-out: IC50, reduction of MOLT-4 cell viability

Sequence of BCL-XL (Q07817 whole entry): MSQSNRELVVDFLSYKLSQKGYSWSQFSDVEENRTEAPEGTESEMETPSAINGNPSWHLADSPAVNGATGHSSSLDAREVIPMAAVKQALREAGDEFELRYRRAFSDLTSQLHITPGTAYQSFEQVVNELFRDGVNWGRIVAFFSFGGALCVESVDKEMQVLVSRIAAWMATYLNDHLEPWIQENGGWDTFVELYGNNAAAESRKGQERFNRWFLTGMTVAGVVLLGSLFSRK

In the case of “navitoclax [ABT-263, reference compound]”, the “selectivity for MOLT-4 cells over human platelets” value ([1]; MOLT-4 versus human platelets) is reported as “no selectivity” and the “IC50 ratio between human platelets and MOLT-4 cells” value ([1]; platelets IC50 / MOLT-4 IC50, 48 h) is reported as 1.1.

With `CN(CCCCCCCn1cc(COCCOCCNc2cccc3c2C(=O)N(C2CCC(=O)NC2=O)C3=O)nn1)CC[C@H](CSc1ccccc1)Nc1ccc(S(=O)(=O)NC(=O)c2ccc(N3CCN(CC4=C(c5ccc(Cl)cc5)CCC(C)(C)C4)CC3)cc2)cc1S(=O)(=O)C(F)(F)F` (stereo partly drawn) [Compound 15a, 4-(4-((4’-Chloro-4,4-dimethyl-3,4,5,6-tetrahydro-[1,1’-biphenyl]-2-yl)methyl)piperazin-1-yl)-N-((4-(((2R)-4-((7-(4-((2-(2-((2-(2,6-dioxopiperidin-3-yl)-1,3-dioxoisoindolin-4-yl)amino)ethoxy)ethoxy)methyl)-1H-1,2,3-triazol-1-yl)heptyl)(methyl)amino)-1-(phenylthio)butan-2-yl)amino)-3-((trifluoromethyl)sulfonyl)phenyl)sulfonyl)benzamide] the “BCL-XL degradation in MOLT-4 cells at 50 nM” value ([2]; 50 nM, 16 h, Western blot (Figure 4)) was “better BCL-XL degraders than their amide analogs”, the IC50 [3] was 62.2 nM and the IC50 [1] was 6250 nM. It also gave an IC50 [4] of 61.7 nM, an IC50 [5, 9] of 29.2 nM and an IC50 [5, 10] of 29.2 nM.

In the case of `CN(CCOCCOCCOCCNc1cccc2c1C(=O)N(C1CCC(=O)NC1=O)C2=O)CC[C@H](CSc1ccccc1)Nc1ccc(S(=O)(=O)NC(=O)c2ccc(N3CCN(CC4=C(c5ccc(Cl)cc5)CCC(C)(C)C4)CC3)cc2)cc1S(=O)(=O)C(F)(F)F` (stereo partly drawn) [Compound 17b, 4-(4-((4’-Chloro-4,4-dimethyl-3,4,5,6-tetrahydro-[1,1’-biphenyl]-2-yl)methyl)piperazin-1-yl)-N-((4-(((15R)-1-((2-(2,6-dioxopiperidin-3-yl)-1,3-dioxoisoindolin-4-yl)amino)-12-methyl-16-(phenylthio)-3,6,9-trioxa-12-azahexadecan-15-yl)amino)-3-((trifluoromethyl)sulfonyl)phenyl)sulfonyl)benzamide], the “effects on BCL-XL protein levels after drug washout” value ([2]; MOLT-4, 100 nM for 16 h then washout) is reported as “long-lasting and also reversible”, the “BCL-XL degradation after pretreatment with MG-132 or pomalidomide” value ([2]; MOLT-4, 1 μM MG-132 or 10 μM pomalidomide pretreatment for 2 h) is reported as “can be abrogated” and the “BCL-XL degradation at indicated concentrations” value ([2]; MOLT-4, 16 h, Western blot (Figure 5A, 5F)) is reported as “dose-dependently induced BCL-XL degradation”. The “PARP and caspase-3 cleavage” value [6] was “dose-dependently increased”, the IC50 [3] was 41.8 nM and the IC50 [1] was 1220 nM. The IC50 [4] was 25.3 nM and the IC50 [5, 10] was 10.1 nM.

`CC1(C)CCC(c2ccc(Cl)cc2)=C(CN2CCN(c3ccc(C(=O)NS(=O)(=O)c4ccc(N[C@H](CCN5CCN(CCOCCOCCOCCNc6cccc7c6C(=O)N(C6CCC(=O)NC6=O)C7=O)CC5)CSc5ccccc5)c(S(=O)(=O)C(F)(F)F)c4)cc3)CC2)C1` (stereo partly drawn) [Compound 12c, 4-(4-((4’-Chloro-4,4-dimethyl-3,4,5,6-tetrahydro-[1,1’-biphenyl]-2-yl)methyl)piperazin-1-yl)-N-((4-(((2R)-4-(4-(2-(2-(2-(2-((2-(2,6-dioxopiperidin-3-yl)-1,3-dioxoisoindolin-4-yl)amino)ethoxy)ethoxy)ethoxy)ethyl)piperazin-1-yl)-1-(phenylthio)butan-2-yl)amino)-3-((trifluoromethyl)sulfonyl)phenyl)sulfonyl)benzamide] showed an IC50 [3] of 38.5 nM, an IC50 [1] of 1560 nM and an IC50 [4] of 24.6 nM. It also gave an IC50 [5, 9] of 17.3 nM and an IC50 [5, 10] of 17.3 nM.

In the case of `Cc1ncsc1-c1ccc([C@H](C)NC(=O)[C@@H]2C[C@@H](O)CN2C(=O)[C@@H](NC(=O)CCCCCC(=O)N2CCN(CC[C@H](CSc3ccccc3)Nc3ccc(S(=O)(=O)NC(=O)c4ccc(N5CCN(CC6=C(c7ccc(Cl)cc7)CCC(C)(C)C6)CC5)cc4)cc3S(=O)(=O)C(F)(F)F)CC2)C(C)(C)C)cc1` [Compound 1e, (2S,4R)-1-((S)-2-(7-(4-((R)-3-((4-(N-(4-(4-((4’-Chloro-4,4-dimethyl-3,4,5,6-tetrahydro-[1,1’-biphenyl]-2-yl)methyl)piperazin-1-yl)benzoyl)sulfamoyl)-2-((trifluoromethyl)sulfonyl)phenyl)amino)-4-(phenylthio)butyl)piperazin-1-yl)-7-oxoheptanamido)-3,3-dimethylbutanoyl)-4-hydroxy-N-((S)-1-(4-(4-methylthiazol-5-yl)phenyl)ethyl)pyrrolidine-2-carboxamide], the “formation of stable ternary complexes with VHL” value [7] is listed as “BCL-XL, but not BCL-2, can form stable ternary complexes” and the “times more potent than ABT-263 in reducing MOLT-4 cell viability” value ([5]; MOLT-4, versus ABT-263) is listed as 3 times.

In the case of `Cc1ncsc1-c1ccc([C@H](C)NC(=O)[C@@H]2C[C@@H](O)CN2C(=O)[C@@H](NC(=O)CCCCCCN(C)CC[C@H](CSc2ccccc2)Nc2ccc(S(=O)(=O)NC(=O)c3ccc(N4CCN(CC5=C(c6ccc(Cl)cc6)CCC(C)(C)C5)CC4)cc3)cc2S(=O)(=O)C(F)(F)F)C(C)(C)C)cc1` [Compound 6c, (2S,4R)-1-((S)-2-(7-(((R)-3-((4-(N-(4-(4-((4’-Chloro-4,4-dimethyl-3,4,5,6-tetrahydro-[1,1’-biphenyl]-2-yl)methyl)piperazin-1-yl)benzoyl)sulfamoyl)-2-((trifluoromethyl)sulfonyl)phenyl)amino)-4-(phenylthio)butyl)(methyl)amino)heptanamido)-3,3-dimethylbutanoyl)-4-hydroxy-N-((S)-1-(4-(4-methylthiazol-5-yl)phenyl)ethyl)pyrrolidine-2-carboxamide], the “BCL-XL degradation in MOLT-4 cells at 100 nM” value ([2]; 16 h) is reported as “the most potent degrader among its analogs”.

For `CC1(C)CCC(CN2CCN(c3ccc(C(=O)NS(=O)(=O)c4ccc(NCC5CCOCC5)c([N+](=O)[O-])c4)c(Oc4cnc5[nH]ccc5c4)c3)CC2)=C(c2ccc(Cl)cc2)C1` [venetoclax], the complete remission rate [8] is listed as 20% and the overall response rate [8] is listed as 71–79%.

In the case of `CN(CCCNc1cccc2c1C(=O)N(C1CCC(=O)NC1=O)C2=O)CC[C@H](CSc1ccccc1)Nc1ccc(S(=O)(=O)NC(=O)c2ccc(N3CCN(CC4=C(c5ccc(Cl)cc5)CCC(C)(C)C4)CC3)cc2)cc1S(=O)(=O)C(F)(F)F` (stereo partly drawn) [Compound 16a, 4-(4-((4’-Chloro-4,4-dimethyl-3,4,5,6-tetrahydro-[1,1’-biphenyl]-2-yl)methyl)piperazin-1-yl)-N-((4-(((2R)-4-((3-((2-(2,6-dioxopiperidin-3-yl)-1,3-dioxoisoindolin-4-yl)amino)propyl)(methyl)amino)-1-(phenylthio)butan-2-yl)amino)-3-((trifluoromethyl)sulfonyl)phenyl)sulfonyl)benzamide], the IC50 [3] is reported as 129 nM, the IC50 [1] is reported as 3300 nM and the IC50 [4] is reported as 70.2 nM. It also gave an IC50 [5, 9] of 32.5 nM and an IC50 [5, 10] of 32.5 nM.

For “(2S,4R)-1-((S)-2-(2-(2-(2-(4-((R)-3-((4-(N-(4-(4-((4’-Chloro-4,4-dimethyl-3,4,5,6-tetrahydro-[1,1’-biphenyl]-2-yl)methyl)piperazin-1-yl)benzoyl)sulfamoyl)-2-((trifluoromethyl)sulfonyl)phenyl)amino)-4-(phenylthio)butyl)piperazin-1-yl)ethoxy)ethoxy)acetamido)-3,3-dimethylbutanoyl)-4-hydroxy-N-((S)-1-(4-(4-methylthiazol-5-yl)phenyl)ethyl)pyrrolidine-2-carboxamide [Compound 4b]”, the “BCL-XL degradation in MOLT-4 cells at 100 nM” value ([2]; 16 h) was “slightly more potent in inducing BCL-XL degradation than 4a”, the “times less potent than 4a in reducing MOLT-4 cell viability” value ([5]; MOLT-4, versus 4a) was ~ 6 times and the IC50 ([5]; read-out: IC50, reduction of MOLT-4 cell viability, MOLT-4 cells, 48 h treatment, means of at least three independent experiments (Tables 1-4)) was 914 nM.

Source: paper PMC7433031 (European journal of medicinal chemistry, 2020)
